Measurements from PubChem BioAssay AID651654 (Broad Institute, 2012).
Among all 360,000 compounds or so, about 740 (0.21%) were called active. The sample holds actives, similar compounds and a random draw of the others, so the mix is not that of the screen. Unmarked numbers belong to inactive results.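 The calls were made as follows: active = mean lysis activity across replicates of at least 80%, whatever share of replicates individually reach that level; inactive = mean lysis activity below 80%.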

Test: fungicidal lysis via adenylate kinase leakage – AK release luminescence, single concentration, primary screen (AID 651654)
Conditions: C. neoformans lysis, 4 h, at 15 µM, hits give high values, normalised: neutral wells 0, clomiphene wells 100
Method in brief: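 Test system: log-phase Cryptococcus neoformans yeast cells; Quantity: yeast cell density of 5 × 10^6 cells/mL; Buffer or medium: YPD; Doses: single compound concentration per well; Timing: 4 h at 37 °C static, read 1 h later; Measured by: AK luminescence; Read-out basis: lysis from increased AK signal; Control set: Clomiphene as positive control.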
With `Cc1ccc(S(=O)(=O)Nc2cccc3c2O[C@@H](CN(C)CC2CCCCC2)[C@H](C)CN([C@@H](C)CO)C3=O)cc1` the lysis activity was -1.1%. With `CCCNC(=O)[C@@H]1[C@@H](CO)[C@@H]2Cn3c(cccc3=O)[C@H]1N2C(=O)C1CC1` the lysis activity was 1.83%. `C[C@H]1CN([C@@H](C)CO)C(=O)c2cccc(NC(=O)Nc3ccccc3)c2O[C@@H]1CN(C)S(=O)(=O)c1ccc(F)cc1` showed a lysis activity of -1.52%. Work on `CCN(C[C@H]1[C@H](c2ccccc2)[C@H](CO)N1C(=O)C1CC1)C(=O)NC1CCCC1` yielded a lysis activity of 3.3%. Work on `C/C=C/c1ccc2c(c1)O[C@@H](CN(C)C(=O)NC1CCCC1)[C@@H](C)CN([C@H](C)CO)S2(=O)=O` yielded a lysis activity of -13.9%. `Cc1ccc(S(=O)(=O)N(C)C[C@H]2OCc3ccccc3-c3ccccc3C(=O)N([C@@H](C)CO)C[C@@H]2C)cc1` showed a lysis activity of -0.134%. Compound `COc1cccc(C(=O)Nc2ccc3c(c2)C(=O)N(C)C[C@@H](OC)[C@@H](C)CN(C)[C@@H](C)CO3)c1` has a lysis activity of -1.94%. In the case of `N#C[C@@H]1[C@@H](c2ccccc2)[C@@H](CO)N1C(=O)Cc1ccccc1`, the lysis activity is reported as 116% (active). Work on `C[C@@H]1CN([C@@H](C)CO)C(=O)c2cc(NC(=O)Nc3ccc(F)cc3)ccc2O[C@H]1CN(C)CC1CCCCC1` yielded a lysis activity of -0.073%. For `C[C@@H]1CN([C@@H](C)CO)C(=O)Cc2cc(NC(=O)Nc3ccc4c(c3)OCO4)ccc2O[C@@H]1CN(C)CC1CCCCC1`, the lysis activity was 5.47%. For `COc1cccc(NC(=O)C[C@H]2CC[C@@H]3[C@@H](COc4ccc(NC(=O)C5CCOCC5)cc4C(=O)N3C)O2)c1`, the lysis activity was 1.2%. With `COc1ccc(S(=O)(=O)N(C)C[C@H]2Oc3ccc(NC(=O)Nc4c(C)noc4C)cc3C(=O)N([C@H](C)CO)C[C@H]2C)cc1` the lysis activity was -3.44%. For `Cc1noc(C)c1S(=O)(=O)Nc1ccc2c(c1)CC(=O)N([C@H](C)CO)C[C@H](C)[C@H](CN(C)S(=O)(=O)c1cn(C)cn1)O2`, the lysis activity was -4.65%. For `C[C@H](CO)N1C[C@H](C)[C@@H](CN(C)Cc2ccc(C(=O)Nc3ccccc3N)cc2)Oc2c(NC(=O)C3CC3)cccc2C1=O`, the lysis activity was -0.959%. Compound `C/C=C/c1ccc2c(c1)O[C@@H](CN(C)S(=O)(=O)c1ccc(F)cc1)[C@@H](C)CN([C@H](C)CO)S2(=O)=O` has a lysis activity of 3%. For `COc1cccc(S(=O)(=O)N(C)C[C@@H]2Oc3ncc(-c4cccc(C(=O)N(C)C)c4)cc3C(=O)N([C@H](C)CO)C[C@@H]2C)c1`, the lysis activity was 2.06%. For `C[C@@H]1CN([C@@H](C)CO)C(=O)c2cccc(NC(=O)Nc3ccc(C(F)(F)F)cc3)c2O[C@@H]1CN(C)S(=O)(=O)c1ccc(F)cc1`, the lysis activity was 28.4%. In the case of `O=C(C[C@H]1CC[C@H]2[C@@H](COC[C@H](O)CN2C(=O)Nc2ccc(Cl)cc2)O1)NCC1CC1`, the lysis activity is reported as -8.94%. In the case of `Cn1cnc(CCNC(=O)C[C@@H]2CC[C@@H]3[C@H](COC[C@@H](O)CN3C(=O)Nc3ccccc3)O2)c1`, the lysis activity is reported as 1.75%. Work on `O=C(Nc1ccccc1)N1C[C@H]2[C@@H](c3ccccc31)[C@@H](CO)N2Cc1cocn1` yielded a lysis activity of -2.69%. `COC(=O)C[C@H]1C[C@H]2c3cc(NC(=O)Nc4ccccc4F)ccc3O[C@H]2[C@H](CO)O1` showed a lysis activity of 11.5%. Compound `C[C@@H](NC(=O)C[C@H]1C=C[C@@H](NC(=O)CN2CCOCC2)[C@@H](CO)O1)c1ccccc1` has a lysis activity of 18.8%. For `O=C(NC[C@@H]1[C@@H](c2ccccc2)[C@H](CO)N1C(=O)C1CCC1)NC1CCCC1`, the lysis activity was 94.8% (active). In the case of `COc1ccccc1CNC(=O)C[C@H]1CC[C@@H]2[C@H](COC[C@H](O)CN2Cc2ccccc2)O1`, the lysis activity is reported as -1.1%. For `CCCNC(=O)Nc1ccc2c(c1)OC[C@H](C)N(Cc1ccccc1)C[C@H](C)[C@H](OC)CN(C)C2=O`, the lysis activity was -0.367%. With `C[C@H](CO)N1C[C@H](C)[C@@H](CN(C)C(=O)C2CCOCC2)Oc2cc(-c3ccc(C(=O)N(C)C)cc3)ccc2S1(=O)=O` the lysis activity was -2.86%. In the case of `Cc1ccc(OCC(=O)NC(C)c2ccccc2)cc1C` (stereo unspecified), the lysis activity is reported as 204% (active). `C[C@H]1CN([C@@H](C)CO)C(=O)c2cc(NS(C)(=O)=O)ccc2O[C@H]1CN(C)C(=O)Nc1ccc(C(F)(F)F)cc1` showed a lysis activity of 2.09%. Work on `CO[C@@H]1CN(C)C(=O)c2cc(NC(=O)c3ccno3)ccc2OC[C@@H](C)N(S(C)(=O)=O)C[C@@H]1C` yielded a lysis activity of 0.04%. Work on `CO[C@@H]1CN(C)C(=O)c2cc(NC(=O)C3CC3)ccc2OC[C@@H](C)N(C(=O)c2ccccc2F)C[C@@H]1C` yielded a lysis activity of 44%. `COc1ccc(CN2[C@@H](CO)[C@@H]3c4ccccc4N(C(=O)Nc4ccccc4)C[C@@H]32)cc1` showed a lysis activity of 0.269%. Work on `Cc1ccc(S(=O)(=O)Nc2ccc3c(c2)C(=O)N([C@@H](C)CO)C[C@@H](C)[C@@H](CN(C)Cc2ccc(C(F)(F)F)cc2)OCCCC[C@@H](C)O3)cc1` yielded a lysis activity of 54.9%. `O=C(N[C@H]1CC[C@@H](CCNS(=O)(=O)c2ccccc2)O[C@H]1CO)c1cccnc1` gave a lysis activity of -5.13%. `O=C(C[C@H]1CC[C@@H]2[C@H](COC[C@@H](O)CN2C(=O)Nc2ccc(Cl)cc2)O1)NC1Cc2ccccc2C1` showed a lysis activity of -3.01%. Compound `COc1ccc(NC(=O)N(C)C[C@@H]2OCCCC[C@@H](C)Oc3ccc(NS(=O)(=O)c4c(C)noc4C)cc3C(=O)N([C@H](C)CO)C[C@@H]2C)cc1` has a lysis activity of -3%. For `C[C@H](CO)N1C[C@H](C)[C@@H](CN(C)C(=O)c2ccncc2)Oc2ncc(-c3ccncc3)cc2C1=O`, the lysis activity was -2.74%. Work on `O=C(C[C@@H]1C[C@@H]2c3cc(NS(=O)(=O)c4ccc(F)cc4)ccc3O[C@@H]2[C@@H](CO)O1)NCc1ccncc1` yielded a lysis activity of -3.62%. Work on `CN1c2ccc(-c3ccccc3)cc2[C@H]2[C@H](CCN2C(=O)c2ccc3c(c2)OCO3)[C@H]1CO` yielded a lysis activity of -10.3%. Compound `CCCN(C)C[C@H]1OCCCC[C@H](C)Oc2ccc(NS(=O)(=O)c3ccc(C)cc3)cc2C(=O)N([C@@H](C)CO)C[C@H]1C` has a lysis activity of -0.143%. In the case of `Cc1noc(C)c1S(=O)(=O)Nc1ccc2c(c1)C(=O)N([C@H](C)CO)C[C@@H](C)[C@@H](CN(C)Cc1ccccc1)OCCCC[C@@H](C)O2`, the lysis activity is reported as 0.357%. In the case of `COc1ccc(C#Cc2cnc3c(c2)C(=O)N([C@@H](C)CO)C[C@H](C)[C@@H](CN(C)CC2CCOCC2)O3)cc1`, the lysis activity is reported as 0.473%. `CO[C@H]1CN(C)C(=O)c2ccc(NC(=O)Cc3ccccc3)cc2OC[C@@H](C)N(C(C)=O)C[C@H]1C` gave a lysis activity of 69.9%. `CO[C@@H]1CN(C)C(=O)c2cc(NC(=O)C3CC3)ccc2OC[C@H](C)N(Cc2ccc(F)cc2)C[C@@H]1C` showed a lysis activity of 0.205%. `Cc1cccc(CN(C)C[C@@H]2OCc3cn(nn3)CCCC(=O)N([C@@H](C)CO)C[C@H]2C)c1` gave a lysis activity of -1.37%. For `COCC(=O)Nc1ccc2c(c1)[C@H]1C[C@H](CC(=O)OC)O[C@@H](CO)[C@H]1O2`, the lysis activity was -5.98%. Work on `CNC[C@H]1Oc2cc(C#Cc3ccccn3)ccc2S(=O)(=O)N([C@H](C)CO)C[C@@H]1C` yielded a lysis activity of -3.09%. With `C[C@@H]1CN([C@@H](C)CO)C(=O)c2cc(NS(=O)(=O)c3cn(C)cn3)ccc2O[C@@H](C)CCCCO[C@@H]1CN(C)Cc1ccncc1` the lysis activity was -2.55%. `C[C@H](CO)N1C[C@H](C)[C@H](CN(C)C(=O)Nc2ccc(C(F)(F)F)cc2)Oc2ccc(NC(=O)C3CC3)cc2C1=O` showed a lysis activity of 8.67%. With `CO[C@@H]1CN(C)C(=O)c2ccc(NC(=O)C3CC3)cc2OC[C@@H](C)N(CC2CCOCC2)C[C@H]1C` the lysis activity was 61.5%. With `CCCNC(=O)N1[C@@H]2Cn3c(ccc(-c4ccc(OC)cc4)c3=O)[C@H]1[C@@H](C(=O)NC1CCC1)[C@@H]2CO` the lysis activity was 0.95%. Work on `OC[C@@H]1[C@@H](c2ccc(C#CC3(O)CCCC3)cc2)[C@@H]2CN(Cc3cncnc3)CCCCN12` yielded a lysis activity of -3.24%. `CO[C@@H]1CN(C)C(=O)c2ccc(NS(C)(=O)=O)cc2OC[C@@H](C)N(CC2CC2)C[C@@H]1C` gave a lysis activity of 2.22%. `C[C@H]1CN([C@@H](C)CO)C(=O)c2ccccc2-c2ccccc2CO[C@H]1CN(C)S(=O)(=O)c1ccccc1C#N` gave a lysis activity of 1.59%. Compound `CCC(=O)N1[C@@H]2c3ccc(-c4cccnc4)c(=O)n3C[C@H]1[C@H](CO)[C@H]2C(=O)N1CCc2ccccc2C1` has a lysis activity of -6.94%. Work on `COc1cccc(NC(=O)N2CC[C@@H]3[C@@H](CO)N(C)c4ccc(-c5cccc(F)c5)cc4[C@@H]32)c1` yielded a lysis activity of -11.2%. `CO[C@@H]1CN(C)C(=O)c2ccc(NS(=O)(=O)c3ccc(Cl)cc3)cc2OC[C@H](C)N(C(=O)NC(C)C)C[C@H]1C` showed a lysis activity of -5.3%. In the case of `C[C@@H]1CN([C@H](C)CO)C(=O)Cc2cc(NC(=O)Nc3cccc4ccccc34)ccc2O[C@@H]1CN(C)Cc1ccc(C(=O)O)cc1`, the lysis activity is reported as 105% (active). Compound `C[C@@H](NC(=O)C[C@@H]1CC[C@H](NC(=O)Cc2ccccn2)[C@H](CO)O1)c1ccccc1` has a lysis activity of -0.901%. Work on `C[C@@H]1CN([C@H](C)CO)S(=O)(=O)c2ccc(-c3cncnc3)cc2O[C@@H]1CN(C)Cc1ccccn1` yielded a lysis activity of -14.8%. With `COc1cccc(S(=O)(=O)N2C[C@@H](O)COC[C@H]3O[C@H](CC(=O)N4CCCCC4)CC[C@@H]32)c1` the lysis activity was 52.9%. Compound `COCC(=O)Nc1ccc2c(c1)OC[C@H](C)N(C(=O)c1ccccn1)C[C@@H](C)[C@H](OC)CN(C)C2=O` has a lysis activity of 0.52%. `CO[C@H]1CN(C)C(=O)c2cc(NS(=O)(=O)CC(F)(F)F)ccc2OC[C@@H](C)N(Cc2nccs2)C[C@@H]1C` gave a lysis activity of 0.476%. `O=C(CN1CCOCC1)NC[C@@H]1N[C@@H](CO)[C@@H]1c1ccc(-c2ccccc2)cc1` showed a lysis activity of 4.94%. `C[C@@H]1CN([C@H](C)CO)C(=O)c2cc(NC(=O)CCCCCC(=O)Nc3ccccc3N)ccc2O[C@@H]1CN(C)Cc1ccncc1` showed a lysis activity of 0.608%.
